Measured values published in PubChem BioAssay AID1296 (Columbia University Molecular Screening Center, 2008).
Out of some 130,000 compounds screened, about 1,000 (0.77%) were called active. Inconclusive results (about 1%) are left out.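 Rule for the calls: active = activation at 2 µM above a set limit, confirmed on inspection of the cell images; inconclusive = above the set limit but not confirmed on image inspection; inactive = the rest.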 Shown is part of a subset that was picked to be rich in actives.

Assay: activators of insulin promoter-driven GFP, primary screen, imaging, TRM-6 cells, eGFP reporter, cell count (AID 1296);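 for activation: share of cells whose green reporter signal exceeds an intensity cutoff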
Settings: at 2 µM; activation: stronger effect = higher value; normalized cell count: measured here: cell count (toxicity)
Summary of the method: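 System: human fetal islet-derived TRM-6 cells with tamoxifen-inducible insulin promoter–eGFP reporter; input: seeding density of 1,000 cells per well; buffer or medium: Low-glucose (5.5 mM) medium with tamoxifen; incubation: compound exposure 48 h, 37 °C; measured by: high-content imaging of fixed cells with Hoechst nuclear stain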

SMILES	activation	normalized cell count
CC1=CC(=Cc2sc3ccccc3[n+]2C)C=C(C)O1	456% (active)	88.8%
C[N+]1(C)CCOC(O)(c2ccc(-c3ccc(C4(O)C[N+](C)(C)CCO4)cc3)cc2)C1 (stereo not given)	-9.52% (inactive)	86.4%
Cc1nn(Cc2ccccc2Cl)c(Cl)c1C(=O)OC(C(=O)NC(N)=O)C(C)C (stereo not given)	6.67% (inactive)	71.1%
O=[N+]([O-])c1ccc(C2C3C(c4ccccc4)=NC4(CCCCC4)N32)cc1 (stereo not given)	-4.54% (inactive)	112%
CC(=O)c1c(C)n(C(C)C)c2ccc(O)cc12	269% (inactive)	65.5%
CC[N+]1(C)CCCC(OC(=O)C(O)(c2ccccc2)c2ccccc2)C1 (stereo not given)	295% (active)	82%
O=C(COC(=O)c1ccccc1)Nc1ccc(Cl)cc1C(=O)c1ccccc1	-3.33% (inactive)	106%
O=C(CN1CCCC1=O)NCCc1ccccc1	-2.56% (inactive)	176%
CCOC(=O)c1c(-c2ccccc2)oc2ccc(OC(=O)N(C)C)cc12	-72.7% (inactive)	171%
CC(=O)c1c(O)n(C2CCCCCC2)c(=O)[nH]c1=O	146% (active)	160%
Cc1ccc(N2C(=O)NC(=O)C(CCc3ccncc3)(Cc3cccc(Cl)c3Cl)C2=O)cc1 (stereo not given)	169% (inactive)	113%
O=C(COc1ccc2ccccc2c1)N1CCN(Cc2ccncc2)CC1	1.82% (inactive)	106%
CCOCCc1c(O)[nH]c(=S)[nH]c1=O	0% (inactive)	137%
CC(=O)c1ccc(OC(NC(=O)Cc2ccccc2)C(Cl)(Cl)Cl)cc1 (stereo not given)	6.45% (inactive)	137%
COC(=O)CN1C(=O)C2(C(C(=O)OC)=C(N)Oc3ccccc32)C2=C1CC(C)(C)CC2=O (stereo not given)	-6.67% (inactive)	84.7%
